In the library only some 1.9% were active in any assay of this set; here they are far more common.
NadD block – inhibitors of Staphylococcus aureus NadD. purified NadD enzyme, colorimetric absorbance read-out. inhibition, % at 20 µM. 0.78% of 360,000 active; in the data active means inhibition above about 26%
Rpn11 inh – blocks the human proteasome subunit Rpn11; O00487; human 26S proteasome, Ub4-pepOG fluorescence polarization; 20S core pre-blocked with epoxomicin; inhibition, % at 20 µM; 0.59% of 360,000 active;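 active means inhibition at 20 µM, scaled to each plate's controls, above about 33%, limit read from the data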
Rin1 Abl inh – inhibitors of human Rin1-Abl protein interaction | 0.4% of 360,000 active | TR-FRET Rin1/Abl binding, biochemical | inhibition, % at 7.35 µM | P00519+Q13671; in the data active means inhibition above about 5%, passing the limit was not always enough
ABHD5-PLIN5 inh – ABHD5-PLIN5 protein interaction inhibition | Q00G26+Q8WTS1 | Split G. princeps luciferase complementation, luminescence, 4 h | inhibition, % at 4 µM | 0.78% of 360,000 active | AID 602281;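 active means inhibition above the mean inhibition across every tested compound plus 3 SD, cut at about 22% in these data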;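 further: 0% = DMSO only wells and the 100% control is not disclosed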
Target sequence (Q00G26 whole entry, looked up): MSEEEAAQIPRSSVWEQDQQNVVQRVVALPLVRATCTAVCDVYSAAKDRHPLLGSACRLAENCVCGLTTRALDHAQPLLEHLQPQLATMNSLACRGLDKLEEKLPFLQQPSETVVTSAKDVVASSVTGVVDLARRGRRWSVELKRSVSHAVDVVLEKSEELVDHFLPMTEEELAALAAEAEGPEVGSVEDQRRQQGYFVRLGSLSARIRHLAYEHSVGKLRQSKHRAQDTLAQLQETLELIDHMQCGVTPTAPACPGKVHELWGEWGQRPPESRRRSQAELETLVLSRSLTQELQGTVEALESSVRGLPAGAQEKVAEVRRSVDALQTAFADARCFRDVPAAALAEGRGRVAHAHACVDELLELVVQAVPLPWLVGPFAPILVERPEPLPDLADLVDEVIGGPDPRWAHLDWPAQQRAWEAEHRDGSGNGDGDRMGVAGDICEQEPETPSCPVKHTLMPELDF
Target sequence (Q8WTS1 whole entry, looked up): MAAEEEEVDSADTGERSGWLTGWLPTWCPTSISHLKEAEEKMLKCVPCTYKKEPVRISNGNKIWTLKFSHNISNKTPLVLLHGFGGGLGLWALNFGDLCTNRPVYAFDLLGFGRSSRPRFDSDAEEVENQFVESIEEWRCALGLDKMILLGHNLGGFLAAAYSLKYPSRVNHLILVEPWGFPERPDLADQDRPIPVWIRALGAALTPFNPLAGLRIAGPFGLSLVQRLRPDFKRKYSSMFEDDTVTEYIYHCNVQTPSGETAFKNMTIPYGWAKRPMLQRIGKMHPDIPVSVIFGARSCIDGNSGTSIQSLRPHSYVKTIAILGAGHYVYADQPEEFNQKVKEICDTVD
Xi reactivation – X-chromosome reactivation activator | XiGFP mouse fibroblasts, % GFP-positive cells imaging, 3 d; cells co-treated with 5-aza-dC sensitizer; scaled so ellipticine positive control = 100% | activation, % at 7.58 µM | 0.055% of 360,000 active;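 active means mean normalized replicate activation at least 10% and every replicate at or above 10%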;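 further: 0% = median of on-plate neutral control wells and 100% = ellipticine 6 µM median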
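System: 68-5-11 XiGFP fibroblast line; Timing: 3 days compound exposure; Compound dosing: one concentration, pinned; Benchmarks: positive control ellipticine, 6 µM final; Buffer or medium: DMEM containing 5-aza-dC.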
* hit, by the source's call; / = no result given; ! = repeats disagree.

SMILES	NadD block	Rpn11 inh	Rin1 Abl inh	ABHD5-PLIN5 inh	Xi reactivation
CS(=O)(=O)c1sc(C#N)c2c1C(=O)CC(c1ccccc1)C2 (stereo not drawn)	-3.6	-3.5	-5.3	56.6*	5.3
C/C=C/c1ccc2c(c1)O[C@@H](CN(C)S(=O)(=O)c1ccc(F)cc1)[C@@H](C)CN([C@@H](C)CO)S2(=O)=O	/	/	/	/	-0.7
Cc1cc(C)c(S(=O)(=O)/N=C2/C=C(Sc3ncn[nH]3)C(=O)c3ccccc32)cc1C	90.5*	27.7	6.1	18.2	6.0
COc1ccc(NC(=O)Nc2ccc3c(c2)C(=O)N([C@H](C)CO)C[C@H](C)[C@H](CN(C)Cc2ccc(C(F)(F)F)cc2)OCCCC[C@H](C)O3)cc1	/	/	/	/	-0.1
COCCN=C1Sc2nc3ccc(C)cc3cc2CN1Cc1cccs1	5.5	16.6	1.5	-12.7	0.5
O=C(C[n+]1ccc(C(=O)N/N=C/c2ccc(OCc3ccccc3)cc2)cc1)c1ccccc1	24.3	4.2	0.3	26.3*	/
O=C(NC1CCC1)[C@H]1[C@H](CO)[C@H]2Cn3c(cccc3=O)[C@@H]1N2CC1CCCC1	/	/	/	/	0.0
Cc1oc2c(c1C(=O)N1CCC(C)CC1)C(=O)c1ccccc1C2=O	/	/	/	/	0.2
Oc1cccc(-c2nc3ccccc3s2)c1	0.5	0.3	-0.6	-17.1	/
Cc1cc2c(c(=O)n1Cc1cccnc1)C(c1ccccc1)C(C#N)=C(N)O2 (stereo not drawn)	3.4	5.8	0.2	-2.0	/
Oc1cc(CNC2CCCCC2)c(O)cc1CNC1CCCCC1	30.8*	-6.1	2.8	1.1	0.1
COc1ccc(C(=O)/C=C/c2ccccc2F)c(OC(=O)c2ccc([N+](=O)[O-])cc2)c1	-3.2	1.2	-2.5	27.9*	/
CN1C(=O)c2cc(NC(=O)c3cnccn3)ccc2OC[C@@H]2O[C@H](CC(=O)NCC3CC3)CC[C@@H]21	/	/	/	/	0.0
CN(C)c1nc(=NCc2ccco2)ss1	2.6	14.9	0.9	89.6*	/
C[C@@H]1CN([C@@H](C)CO)C(=O)Cc2cc(NC(=O)C3CCCCC3)ccc2O[C@H]1CN(C)Cc1ccc(C(=O)Nc2ccccc2N)cc1	/	/	/	/	-0.3
Cc1ccc(/C=C/C(O)=C2/C(=O)N(C)C3(C)CC2c2ccccc2O3)cc1 (stereo not drawn)	0.6	-3.8	-0.1	22.4*	/
O=C1NC[C@H](Cc2ccccc2)N(C[C@@H]2CCCN2C[C@H](Cc2ccc(O)cc2)N2C[C@H](Cc3ccc(O)cc3)N(CCc3ccccc3)C(=O)C2=O)C1=O	29.9	/	/	9.3	0.0
O=C(CSc1nc2ccccc2n1CCc1ccccc1)c1ccc(O)c(O)c1	36.0*	/	-0.2	-0.6	0.0
COc1ccc(CCCc2nc3ccccc3[nH]2)cc1	-7.1	1.7	-1.0	-2.6	30.2*
CC(C)c1nc2sc3c(SCC(=O)NCc4ccco4)ncnc3c2c2c1CCC2	46.3*	-0.3	-13.8	20.8	/
COCC#Cc1ccc([C@@H]2[C@@H](CO)N3C(=O)CN(C(=O)Nc4cc(F)ccc4F)C[C@H]23)cc1	/	/	/	/	0.1
CCNC(=S)NNC(=O)c1cc(-c2cccc(OC)c2)nc2ccccc12	1.5	-9.0	-2.7	-5.2	0.2
COc1ccc(C2NCCc3c2[nH]c2ccccc32)cc1CN1CCc2cc(OC)c(OC)cc2C1C (stereo not drawn)	24.5	14.8	7.3*	15.7	/
CC(NC(=O)Cc1ccc(NC2=NC3CS(=O)(=O)CC3S2)cc1)c1ccccc1 (stereo not drawn)	-6.1	3.7	2.6	6.6	0.1
CNC[C@H]1Oc2ccc(N(S(C)(=O)=O)S(C)(=O)=O)cc2C(=O)N(C)C[C@@H]1C	/	/	/	/	0.2
SMILES	NadD block	Rpn11 inh	Rin1 Abl inh	ABHD5-PLIN5 inh	Xi reactivation
COc1ccc(/C=N/Nc2nc(Nc3ccccc3)nc(N3CCCCC3)n2)cc1OC	5.5	-1.7	-1.5	-7.5	/
COc1cccc(CN2[C@H](CO)[C@@H](c3ccccc3)C23CN(Cc2ccccc2OC)C3)c1	/	/	/	/	0.2
COc1ccc(NS(=O)(=O)c2cc(N=Nc3c(O)[nH]c(=O)[nH]c3=O)ccc2OC)cc1Br	16.8	6.6	-3.7	7.4	0.1
C[C@H](CO)N1C[C@H](C)[C@H](CN(C)CC2CC2)Oc2ccc(NC(=O)c3ccncc3)cc2CC1=O	/	/	/	/	-1.2
CCOC(=O)C1=C(C)NC(=S)NC1/C=C/c1ccccc1 (stereo not drawn)	2.1	-6.0	-2.5	-3.8	36.3*
Cc1cccc2c(N=NC(=O)c3ccc(NS(=O)(=O)c4cccs4)cc3)c(O)[nH]c12	60.6*	-8.6	-0.5	3.1	-0.1
CCOC(=O)C1CCN(C(=O)c2ccc(NS(=O)(=O)c3ccc(F)cc3C)cc2)CC1	-5.5	-6.2	0.6	-3.2	25.5*
COc1cc2c(cc1NC(=O)c1cc(-c3cccnc3)nc3ccc(C)cc13)oc1ccccc12	21.5	12.8	0.7	0.8	/
O=C(c1ccccc1)c1c2c(cc3sc4ccccc4[n+]13)-c1cccc3cccc-2c13	10.4	-42.7	-25.5	16.0	72.7*
O=C(N/C=C/c1ccco1)OCc1ccccc1	11.0	35.6*	-2.5	4.2	0.0
C[C@H](CO)N1C[C@H](C)[C@@H](CN(C)CC2CCCC2)Oc2ncc(C#Cc3ccccn3)cc2C1=O	/	/	/	/	-1.2
Cc1cccc(C)c1NC(=O)c1nc(S(=O)(=O)Cc2ccccc2)ncc1Cl	-13.2	-3.1	-1.7	71.1*	0.0
COc1ccc2c3c(n(C)c2c1)[C@H](CO)N(Cc1cccnc1)CC31CN(C(=O)NC(C)C)C1	/	/	/	/	0.4
N[C@@H](Cc1cc(I)c(Oc2ccc(O)c(I)c2)c(I)c1)C(=O)O	58.3*!	58.7*!	0.6	-6.7	0.1
CCCC1=C/C(=C/c2ccc(-c3ccccc3OC)o2)C(=O)O1	39.8*	49.3*	-0.3	17.6	0.1
CCCC[C@@H]1Cc2[nH][nH]c(=O)c2[C@@H](c2ccc(Cl)cc2)O1	-4.0	/	/	22.6*	0.0
c1ccc2[nH]c(CCCCc3nc4ccccc4[nH]3)nc2c1	0.3	1.0	2.5	5.4	0.0
COc1ccc2c3c(n(C)c2c1)[C@H](CO)N(S(C)(=O)=O)CC31CCN(C(=O)Nc2cccc(F)c2)CC1	/	/	/	/	0.1
COc1ccc(C(=O)Nn2c(SCc3ccc([N+](=O)[O-])cc3)nc3ccccc3c2=O)cc1	33.3*	-3.4	-1.8	11.8	/
O=C(CSc1nc2nn(-c3ccccc3)c(=O)c-2c2n1CCCCC2)Nc1ccc(F)c(F)c1	39.0*	1.8	0.3	-4.7	0.0
Oc1ccc(N=Nc2ccccc2C(F)(F)F)c2cccnc12	2.3	35.0	2.1	6.7	0.1
C[C@@H]1CN(C)C(=O)Cc2cc(N(C)C)ccc2O[C@H]1CN(C)C(=O)OC(C)(C)C	/	/	/	/	0.3
C[C@H]1CCCCO[C@@H](CN(C)S(=O)(=O)c2ccc(F)cc2)[C@@H](C)CN([C@@H](C)CO)C(=O)c2cc(NC(=O)Nc3cccc4ccccc34)ccc2O1	/	/	/	/	0.1
